Activity calls are given as the source filed them. The calls are words filed in the database; no cut-off is given here.
Columns and labels:
[1] = Cytotoxicity against human A549 cells assessed as decrease in cell viability after 24 hrs by MTT assay; type: cell-based
Procedure, shortened: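 A549 cells were treated with compound at a series of concentrations for 24 h, and viability was read by MTT assay. Controls received 0.4% (v/v) DMSO. CC50 is given in μg/mL.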

Staphylococcus aureus [2] = assay: Antimicrobial activity against methicillin-resistant Staphylococcus aureus isolate 12-3 after 18 hrs by agar dilution assay; type: functional; conditions: isolate 12-3, 18 h
Procedure, shortened: (§1)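 Drug-resistant S. aureus (MRSA/VISA) panel. It includes ATCC reference strains and clinical isolates from patients in Chinese hospitals. MIC was determined by standard methods and reported in μg/mL, with levofloxacin as the reference drug.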

Staphylococcus aureus [3] = assay: Antimicrobial activity against methicillin-sensitive Staphylococcus aureus isolate 13-17 after 18 hrs by agar dilution assay; type: functional; conditions: isolate 13-17, 18 h
[4] = system: Staphylococcus epidermidis; assay: Antimicrobial activity against methicillin-sensitive Staphylococcus epidermidis ATCC 12228 after 18 hrs by agar dilution assay; type: functional; conditions: ATCC 12228, 18 h
Staphylococcus aureus [5] = assay: Antimicrobial activity against methicillin-sensitive Staphylococcus aureus isolate 13-20 after 18 hrs by agar dilution assay; type: functional; conditions: isolate 13-20, 18 h
Staphylococcus aureus [6] = assay: Antimicrobial activity against methicillin-sensitive Staphylococcus aureus ATCC 29213 after 18 hrs by agar dilution assay; type: functional; conditions: ATCC 29213, 18 h
Staphylococcus aureus [7] = assay: Antimicrobial activity against methicillin-resistant Staphylococcus aureus isolate 12-13 after 18 hrs by agar dilution assay; type: functional; conditions: isolate 12-13, 18 h; procedure, shortened: as §1
Staphylococcus aureus [8] = assay: Antimicrobial activity against vancomycin-intermediate Staphylococcus aureus ATCC 700698 after 18 hrs by agar dilution assay; type: functional; conditions: ATCC 700698, 18 h
Procedure, shortened: (§2)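 MICs in μg/mL against drug-resistant S. aureus (MRSA/VISA) by standard methods, with levofloxacin as the reference drug. ATCC strains were used.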

Staphylococcus hominis = assay: Antimicrobial activity against Staphylococcus hominis ATCC 35982 after 18 hrs by agar dilution assay; type: functional; conditions: ATCC 35982, 18 h
Staphylococcus aureus [9] = assay: Antimicrobial activity against methicillin-resistant Staphylococcus aureus isolate 12-8 after 18 hrs by agar dilution assay; type: functional; conditions: isolate 12-8, 18 h; procedure, shortened: as §1
[10] = system: Staphylococcus epidermidis; assay: Antimicrobial activity against methicillin-sensitive Staphylococcus epidermidis isolate 13-1 after 18 hrs by agar dilution assay; type: functional; conditions: isolate 13-1, 18 h
Staphylococcus aureus [11] = assay: Antimicrobial activity against methicillin-resistant Staphylococcus aureus ATCC-BAA-1708 after 18 hrs by agar dilution assay; type: functional; conditions: ATCC-BAA-1708, 18 h; procedure, shortened: as §1
Staphylococcus aureus [12] = assay: Antimicrobial activity against methicillin-sensitive Staphylococcus aureus isolate 15 after 18 hrs by agar dilution assay; type: functional; conditions: isolate 15, 18 h
Staphylococcus aureus [13] = assay: Antimicrobial activity against methicillin-resistant Staphylococcus aureus isolate 13-23 after 18 hrs by agar dilution assay; type: functional; conditions: isolate 13-23, 18 h; procedure, shortened: as §1
Staphylococcus aureus [14] = assay: Antimicrobial activity against methicillin-sensitive Staphylococcus aureus isolate 13-19 after 18 hrs by agar dilution assay; type: functional; conditions: isolate 13-19, 18 h
[15] = system: Staphylococcus saprophyticus; assay: Antimicrobial activity against Staphylococcus saprophyticus ATCC 15305 after 18 hrs by agar dilution assay; type: functional; conditions: ATCC 15305, 18 h
Staphylococcus aureus [16] = assay: Antimicrobial activity against methicillin-resistant Staphylococcus aureus isolate 12-16 after 18 hrs by agar dilution assay; type: functional; conditions: isolate 12-16, 18 h; procedure, shortened: as §1
Staphylococcus aureus [17] = assay: Antimicrobial activity against methicillin-resistant Staphylococcus aureus isolate 13-18 after 18 hrs by agar dilution assay; type: functional; conditions: isolate 13-18, 18 h; procedure, shortened: as §1
Staphylococcus aureus [18] = assay: Antimicrobial activity against methicillin-resistant Staphylococcus aureus ATCC 33591 after 18 hrs by agar dilution assay; type: functional; conditions: ATCC 33591, 18 h; procedure, shortened: as §1
Staphylococcus aureus [19] = assay: Antimicrobial activity against vancomycin-intermediate Staphylococcus aureus ATCC 700699 after 18 hrs by agar dilution assay; type: functional; conditions: ATCC 700699, 18 h; procedure, shortened: as §2
Staphylococcus aureus [20] = assay: Antimicrobial activity against methicillin-sensitive Staphylococcus aureus isolate 13-21 after 18 hrs by agar dilution assay; type: functional; conditions: isolate 13-21, 18 h
DNA = assay: Binding affinity to Escherichia coli DH5-alpha supercoiled pET-32a DNA assessed as conversion of closed circular form to open circular form of DNA at 61.5 to 492 ug/ml after 4 hrs by agarose gel electrophoresis; type: nucleic-acid assay
Procedure, shortened: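 Supercoiled pET-32a plasmid DNA was incubated with compound at increasing concentrations for 4 h at 37 °C under physiological conditions. DNA forms were resolved by agarose gel electrophoresis.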

[21] = Stability in Sprague-Dawley rat blood assessed as parent compound remaining at […] after 420 mins by LC-MS/MS analysis; type: ADME, tissue-based; conditions: read-out: Stability

COc1ccc2c(c[n+]3c4c2ccc2c5c(cc(c24)CC3)OCO5)c1OC(C)=O.[Cl-]
CC50 at 24 h [1]: > 33.6 µg/mL | MIC (Staphylococcus aureus [2]): 4 µg/mL | MIC (Staphylococcus aureus [3]): 1 µg/mL | MIC [4]: 1 µg/mL | MIC (Staphylococcus aureus [5]): 2 µg/mL | MIC (Staphylococcus aureus [6]): 1 µg/mL | MIC (Staphylococcus aureus [7]): 4 µg/mL | MIC (Staphylococcus aureus [8]): 16 µg/mL | MIC (Staphylococcus hominis): 2 µg/mL | MIC (Staphylococcus aureus [9]): 8 µg/mL | MIC [10]: 2 µg/mL | MIC (Staphylococcus aureus [11]): 8 µg/mL | MIC (Staphylococcus aureus [12]): 2 µg/mL | MIC (Staphylococcus aureus [13]): 2 µg/mL | MIC (Staphylococcus aureus [14]): 8 µg/mL | MIC [15]: 4 µg/mL | MIC (Staphylococcus aureus [16]): 2 µg/mL | MIC (Staphylococcus aureus [17]): 1 µg/mL | MIC (Staphylococcus aureus [18]): 4 µg/mL | MIC (Staphylococcus aureus [19]): 32 µg/mL | MIC (Staphylococcus aureus [20]): 4 µg/mL

COc1ccc2c(c[n+]3c4c2ccc2c5c(cc(c24)CC3)OCO5)c1O.[Cl-]
MIC (Staphylococcus aureus [2]): 0.25 µg/mL | MIC (Staphylococcus aureus [3]): 0.25 µg/mL | MIC [4]: 0.5 µg/mL | MIC (Staphylococcus aureus [5]): 0.25 µg/mL | MIC (Staphylococcus aureus [6]): 0.25 µg/mL | MIC (Staphylococcus aureus [7]): 1 µg/mL | MIC (Staphylococcus aureus [8]): 0.5 µg/mL | MIC (Staphylococcus hominis): 0.5 µg/mL | MIC (Staphylococcus aureus [9]): 0.5 µg/mL | MIC [10]: 0.5 µg/mL | MIC (Staphylococcus aureus [11]): 0.5 µg/mL | MIC (Staphylococcus aureus [12]): 4 µg/mL | MIC (Staphylococcus aureus [13]): 0.25 µg/mL | MIC (Staphylococcus aureus [14]): 0.5 µg/mL | MIC [15]: > 64 µg/mL | MIC (Staphylococcus aureus [16]): 0.5 µg/mL | MIC (Staphylococcus aureus [17]): 0.25 µg/mL | MIC (Staphylococcus aureus [18]): 0.25 µg/mL | MIC (Staphylococcus aureus [19]): 0.25 µg/mL | MIC (Staphylococcus aureus [20]): 0.5 µg/mL

COc1ccc2c(c[n+]3c4c2ccc2c5c(cc(c24)CC3)OCO5)c1NC(=O)c1csnn1.[Cl-]
CC50 at 24 h [1]: 16.1 µg/mL | MIC (Staphylococcus aureus [2]): 2 µg/mL | MIC (Staphylococcus aureus [3]): 2 µg/mL | MIC [4]: 4 µg/mL | MIC (Staphylococcus aureus [5]): 2 µg/mL | MIC (Staphylococcus aureus [6]): 2 µg/mL | MIC (Staphylococcus aureus [7]): 4 µg/mL | MIC (Staphylococcus aureus [8]): 16 µg/mL | Activity (DNA): Active | MIC (Staphylococcus hominis): 2 µg/mL | MIC (Staphylococcus aureus [9]): 2 µg/mL | MIC [10]: 2 µg/mL | MIC (Staphylococcus aureus [11]): 2 µg/mL | MIC (Staphylococcus aureus [12]): 4 µg/mL | MIC (Staphylococcus aureus [13]): 2 µg/mL | MIC (Staphylococcus aureus [14]): 2 µg/mL | MIC [15]: 4 µg/mL | MIC (Staphylococcus aureus [16]): 2 µg/mL | MIC (Staphylococcus aureus [17]): 2 µg/mL | MIC (Staphylococcus aureus [18]): 2 µg/mL | MIC (Staphylococcus aureus [19]): 8 µg/mL | MIC (Staphylococcus aureus [20]): 2 µg/mL | remaining at 7 h [21]: 57.2%

COc1ccc2c(c[n+]3c4c2ccc2c5c(cc(c24)CC3)OCO5)c1OCC(=O)c1ccccc1.[Br-]
MIC (Staphylococcus aureus [2]): 16 µg/mL | MIC (Staphylococcus aureus [3]): 16 µg/mL | MIC [4]: 8 µg/mL | MIC (Staphylococcus aureus [5]): 32 µg/mL | MIC (Staphylococcus aureus [6]): 16 µg/mL | MIC (Staphylococcus aureus [7]): 32 µg/mL | MIC (Staphylococcus aureus [8]): > 64 µg/mL | MIC (Staphylococcus hominis): 32 µg/mL | MIC (Staphylococcus aureus [9]): 16 µg/mL | MIC [10]: 64 µg/mL | MIC (Staphylococcus aureus [11]): 32 µg/mL | MIC (Staphylococcus aureus [12]): 32 µg/mL | MIC (Staphylococcus aureus [13]): 16 µg/mL | MIC (Staphylococcus aureus [14]): 16 µg/mL | MIC [15]: 16 µg/mL | MIC (Staphylococcus aureus [16]): 32 µg/mL | MIC (Staphylococcus aureus [17]): 32 µg/mL | MIC (Staphylococcus aureus [18]): 16 µg/mL | MIC (Staphylococcus aureus [19]): > 64 µg/mL | MIC (Staphylococcus aureus [20]): 16 µg/mL

COc1ccc(C(=O)COc2c(OC)ccc3c2c[n+]2c4c3ccc3c5c(cc(c34)CC2)OCO5)cc1C(F)(F)F.[Br-]
MIC (Staphylococcus aureus [2]): 4 µg/mL | MIC (Staphylococcus aureus [3]): 4 µg/mL | MIC [4]: 4 µg/mL | MIC (Staphylococcus aureus [5]): 4 µg/mL | MIC (Staphylococcus aureus [6]): 4 µg/mL | MIC (Staphylococcus aureus [7]): 4 µg/mL | MIC (Staphylococcus aureus [8]): > 64 µg/mL | MIC (Staphylococcus hominis): 4 µg/mL | MIC (Staphylococcus aureus [9]): 8 µg/mL | MIC [10]: 8 µg/mL | MIC (Staphylococcus aureus [11]): 16 µg/mL | MIC (Staphylococcus aureus [12]): 4 µg/mL | MIC (Staphylococcus aureus [13]): 4 µg/mL | MIC (Staphylococcus aureus [14]): 4 µg/mL | MIC [15]: 4 µg/mL | MIC (Staphylococcus aureus [16]): 8 µg/mL | MIC (Staphylococcus aureus [17]): 8 µg/mL | MIC (Staphylococcus aureus [18]): 4 µg/mL | MIC (Staphylococcus aureus [19]): > 64 µg/mL | MIC (Staphylococcus aureus [20]): 8 µg/mL

COc1ccc2c(c[n+]3c4c2ccc2c5c(cc(c24)CC3)OCO5)c1NC(=O)c1c(C)noc1C.[Cl-]
MIC (Staphylococcus aureus [2]): > 64 µg/mL | MIC (Staphylococcus aureus [3]): > 64 µg/mL | MIC [4]: > 64 µg/mL | MIC (Staphylococcus aureus [5]): > 64 µg/mL | MIC (Staphylococcus aureus [6]): > 64 µg/mL | MIC (Staphylococcus aureus [7]): > 64 µg/mL | MIC (Staphylococcus aureus [8]): > 64 µg/mL | MIC (Staphylococcus hominis): > 64 µg/mL | MIC (Staphylococcus aureus [9]): > 64 µg/mL | MIC [10]: > 64 µg/mL | MIC (Staphylococcus aureus [11]): > 64 µg/mL | MIC (Staphylococcus aureus [12]): > 64 µg/mL | MIC (Staphylococcus aureus [13]): > 64 µg/mL | MIC (Staphylococcus aureus [14]): > 64 µg/mL | MIC [15]: > 64 µg/mL | MIC (Staphylococcus aureus [16]): > 64 µg/mL | MIC (Staphylococcus aureus [17]): > 64 µg/mL | MIC (Staphylococcus aureus [18]): > 64 µg/mL | MIC (Staphylococcus aureus [19]): > 64 µg/mL | MIC (Staphylococcus aureus [20]): > 64 µg/mL

COc1ccc2c(c[n+]3c4c2ccc2c5c(cc(c24)CC3)OCO5)c1OCC(=O)C12CC3CC(CC(C3)C1)C2.[Br-]
CC50 at 24 h [1]: 2 µg/mL | MIC (Staphylococcus aureus [2]): 4 µg/mL | MIC (Staphylococcus aureus [3]): 2 µg/mL | MIC [4]: 2 µg/mL | MIC (Staphylococcus aureus [5]): 4 µg/mL | MIC (Staphylococcus aureus [6]): 4 µg/mL | MIC (Staphylococcus aureus [7]): 4 µg/mL | MIC (Staphylococcus aureus [8]): 8 µg/mL | MIC (Staphylococcus hominis): 2 µg/mL | MIC (Staphylococcus aureus [9]): 4 µg/mL | MIC [10]: 2 µg/mL | MIC (Staphylococcus aureus [11]): 4 µg/mL | MIC (Staphylococcus aureus [12]): 2 µg/mL | MIC (Staphylococcus aureus [13]): 2 µg/mL | MIC (Staphylococcus aureus [14]): 4 µg/mL | MIC [15]: 2 µg/mL | MIC (Staphylococcus aureus [16]): 2 µg/mL | MIC (Staphylococcus aureus [17]): 4 µg/mL | MIC (Staphylococcus aureus [18]): 2 µg/mL | MIC (Staphylococcus aureus [19]): 8 µg/mL | MIC (Staphylococcus aureus [20]): 2 µg/mL | remaining at 7 h [21]: 58%

Reference: ChEMBL document CHEMBL4145598, “Discovery and Development of 8-Substituted Cycloberberine Derivatives as Novel Antibacterial Agents against MRSA” (ACS Med Chem Lett, 2018)
